According to ChEMBL document CHEMBL3425458, “Design, synthesis and antitumor activity of triterpenoid pyrazine derivatives from 23-hydroxybetulinic acid” (Eur J Med Chem, 2015):

Columns and labels:
H22 = experiment: In vivo antitumor activity […] cells xenografted in mouse assessed as tumor growth inhibitory ratio at 30 mg/kg, ip administered after 7 days of tumor transplantation measured at 25th day after tumor inoculation; assay type: functional; conditions: 168 h, route intraperitoneal
In short: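 Mice bearing H22 liver cancer, 10 per group. Test article at 30 mg/kg ip. Vehicle 0.5 mL/mouse iv. Cyclophosphamide 30 mg/kg iv as positive control. Tumor weight recorded to give tumor inhibitory ratio.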

B16 [1] = experiment: In vivo antitumor activity against mouse B16 cells xenografted in mouse assessed as tumor growth inhibitory ratio at 30 mg/kg, ip administered after 7 days of tumor transplantation measured at 25th day after tumor inoculation; assay type: functional; conditions: 168 h, route intraperitoneal
Mus musculus [2] = experiment: Toxicity against mouse xenografted […] cells assessed as body weight at 30 mg/kg, ip administered after 7 days of tumor transplantation (reference value: 18.1 to 18.6 gms); assay type: organism-based; parameters: dose 30 mg/kg, route intraperitoneal; conditions: in vivo, 168 h
In short: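 H22 liver cancer-bearing mice, 10 per group at start and end. Test article given ip at 30 mg/kg, with a vehicle group (0.5 mL/mouse, iv). Body weight was recorded at start and at end, alongside tumor weight.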

Mus musculus [3] = experiment: Toxicity against mouse xenografted with mouse B16 cells assessed as body weight at 30 mg/kg, ip administered after 7 days of tumor transplantation (reference value: 18.2 to 18.3 gms); assay type: organism-based; parameters: dose 30 mg/kg, route intraperitoneal; conditions: in vivo, 168 h
[4] = Antiproliferative activity against human HL60 cells assessed as growth inhibition after 72 hrs by MTT assay; assay type: functional, cell-based; conditions: HL-60, 72 h
In short: (§1)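 Values are mean ± S.D. from three different experiments, each performed in triplicate.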

[5] = Antiproliferative activity against human Bel7402 cells assessed as growth inhibition after 72 hrs by MTT assay; assay type: functional, cell-based; conditions: Bel-7402, 72 h
In short: (§2)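 IC50 is the concentration inhibiting 50% cell growth. Values are mean ± S.D. from three different experiments, each performed in triplicate.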

[6] = Antiproliferative activity against human SF763 cells assessed as growth inhibition after 72 hrs by MTT assay; assay type: functional, cell-based; conditions: SF763, 72 h; in short: as §1
HeLa = experiment: Antiproliferative activity against human HeLa cells assessed as growth inhibition after 72 hrs by MTT assay; assay type: functional, cell-based; in short: as §2
B16 [7] = experiment: Antiproliferative activity against mouse B16 cells assessed as growth inhibition after 72 hrs by MTT assay; assay type: functional, cell-based; conditions: B16, 72 h; in short: as §2

With C=C(C)[C@@H]1CC[C@]2(C(=O)O)CC[C@]3(C)[C@H](CC[C@@H]4[C@@]5(C)CC[C@H](O)[C@@](C)(CO)[C@@H]5CC[C@]43C)[C@@H]12 as the compound, how does the inhibition in vivo at 30 mg/kg (H22) read?
Its inhibition in vivo at 30 mg/kg is 27.8%.

And the inhibition in vivo at 30 mg/kg (B16 [1])?
Its inhibition in vivo at 30 mg/kg is 32.4%.

What about the Activity (Mus musculus [2]) of the same compound?
The Activity was 26.1 g.

And the Activity (Mus musculus [3])?
Its Activity is 26.7 g.

What does the source list for C=C(C)[C@@H]1CC[C@]2(C(=O)OCc3ccccc3)CC[C@]3(C)[C@H](CC[C@@H]4[C@@]5(C)Cc6nccnc6[C@@](C)(CO)[C@@H]5CC[C@]43C)[C@@H]12?
IC50 [4]: 18.9 µM; IC50 [5]: 10.1 µM; IC50 [6]: 9.54 µM; IC50 (HeLa): 12.8 µM; IC50 (B16 [7]): 8.56 µM

With C=C(C)[C@@H]1CC[C@]2(C(=O)O)CC[C@]3(C)[C@H](CC[C@@H]4[C@@]5(C)Cc6nccnc6[C@@](C)(COC(C)=O)[C@@H]5CC[C@]43C)[C@@H]12 as the compound, how does the IC50 [4] read?
The IC50 was 20.4 µM.

And the IC50 [5]?
Its IC50 is 16.8 µM.

What about the IC50 [6] of the same compound?
The IC50 was 11.1 µM.

And the IC50 (HeLa)?
Its IC50 is 14.6 µM.

And the IC50 (B16 [7])?
Its IC50 is 9.9 µM.

With C=C(C)[C@@H]1CC[C@]2(C(=O)O)CC[C@]3(C)[C@H](CC[C@@H]4[C@@]5(C)Cc6nccnc6[C@@](C)(CO)[C@@H]5CC[C@]43C)[C@@H]12 as the compound, how does the IC50 [4] read?
The IC50 was 24.1 µM.

What about the IC50 [5] of the same compound?
The IC50 was 19.1 µM.

What about the IC50 [6] of the same compound?
Its IC50 is 15.4 µM.

What about the IC50 (HeLa) of the same compound?
Its IC50 is 19.6 µM.

What about the IC50 (B16 [7]) of the same compound?
The IC50 was 14.9 µM.

With C=C(C)[C@@H]1CC[C@]2(C(=O)OCC)CC[C@]3(C)[C@H](CC[C@@H]4[C@@]5(C)Cc6nccnc6[C@@](C)(CO)[C@@H]5CC[C@]43C)[C@@H]12 as the compound, how does the IC50 [4] read?
Its IC50 is 22.5 µM.

What about the IC50 [5] of the same compound?
The IC50 was 14.8 µM.

And the IC50 [6]?
The IC50 was 10 µM.

And the IC50 (HeLa)?
The IC50 was 15.1 µM.

And the IC50 (B16 [7])?
The IC50 was 9.97 µM.

Which IC50 [4] does the source give for C=C(C)[C@@H]1CC[C@]2(C(=O)OCCO)CC[C@]3(C)[C@H](CC[C@@H]4[C@@]5(C)Cc6nccnc6[C@@](C)(CO)[C@@H]5CC[C@]43C)[C@@H]12 here?
Its IC50 is 23.6 µM.

What about the IC50 [5] of the same compound?
Its IC50 is 17.4 µM.

And the IC50 [6]?
Its IC50 is 13.5 µM.

What about the IC50 (HeLa) of the same compound?
Its IC50 is 20.7 µM.

What about the IC50 (B16 [7]) of the same compound?
Its IC50 is 13.1 µM.

What does the source list for C=CCOC(=O)[C@]12CC[C@@H](C(=C)C)[C@@H]1[C@H]1CC[C@@H]3[C@@]4(C)Cc5nccnc5[C@@](C)(CO)[C@@H]4CC[C@@]3(C)[C@]1(C)CC2?
IC50 [4]: 19.1 µM; IC50 [5]: 11.9 µM; IC50 [6]: 8.62 µM; IC50 (HeLa): 11 µM; IC50 (B16 [7]): 8.98 µM

For C=C(C)[C@@H]1CC[C@]2(C(=O)OCC(=O)OCC)CC[C@]3(C)[C@H](CC[C@@H]4[C@@]5(C)Cc6nccnc6[C@@](C)(CO)[C@@H]5CC[C@]43C)[C@@H]12, which IC50 [4] is on record?
The IC50 was 23.6 µM.

And the IC50 [5]?
Its IC50 is 17 µM.

What about the IC50 [6] of the same compound?
The IC50 was 13.1 µM.

And the IC50 (HeLa)?
Its IC50 is 17 µM.

And the IC50 (B16 [7])?
Its IC50 is 11.3 µM.

For C=C(C)[C@@H]1CC[C@]2(C(=O)OCc3ccc(-c4ccccc4C#N)cc3)CC[C@]3(C)[C@H](CC[C@@H]4[C@@]5(C)Cc6nccnc6[C@@](C)(CO)[C@@H]5CC[C@]43C)[C@@H]12, which IC50 [4] is on record?
The IC50 was 11.7 µM.

And the IC50 [5]?
The IC50 was 9.37 µM.

What about the IC50 [6] of the same compound?
The IC50 was 5.63 µM.

What about the IC50 (HeLa) of the same compound?
Its IC50 is 9.32 µM.

And the IC50 (B16 [7])?
The IC50 was 7.15 µM.

What does the source list for C=C(C)[C@@H]1CC[C@]2(C(=O)O[C@@H]3O[C@H](CO)[C@@H](O)[C@H](O)[C@H]3O)CC[C@]3(C)[C@H](CC[C@@H]4[C@@]5(C)Cc6nccnc6[C@@](C)(CO)[C@@H]5CC[C@]43C)[C@@H]12?
IC50 [4]: 21.1 µM; IC50 [5]: 17.7 µM; IC50 [6]: 11 µM; IC50 (HeLa): 15.9 µM; IC50 (B16 [7]): 12.8 µM

Which IC50 [4] does the source give for C=C(C)[C@@H]1CC[C@]2(C(=O)OCC(=O)O)CC[C@]3(C)[C@H](CC[C@@H]4[C@@]5(C)Cc6nccnc6[C@@](C)(CO)[C@@H]5CC[C@]43C)[C@@H]12 here?
The IC50 was 19.5 µM.

And the IC50 [5]?
Its IC50 is 13.1 µM.

What about the IC50 [6] of the same compound?
The IC50 was 8.86 µM.

And the IC50 (HeLa)?
The IC50 was 10.1 µM.

What about the IC50 (B16 [7]) of the same compound?
Its IC50 is 9.41 µM.

With C=C(C)[C@@H]1CC[C@]2(C(=O)NCC(=O)OC)CC[C@]3(C)[C@H](CC[C@@H]4[C@@]5(C)Cc6nccnc6[C@@](C)(COC(C)=O)[C@@H]5CC[C@]43C)[C@@H]12 as the compound, how does the IC50 [4] read?
The IC50 was 14.7 µM.

What about the IC50 [5] of the same compound?
Its IC50 is 11.1 µM.

And the IC50 [6]?
The IC50 was 9.26 µM.

What about the IC50 (HeLa) of the same compound?
Its IC50 is 10.9 µM.

And the IC50 (B16 [7])?
The IC50 was 8.08 µM.

Which IC50 [4] does the source give for C=C(C)[C@@H]1CC[C@]2(C(=O)OCCO)CC[C@]3(C)[C@H](CC[C@@H]4[C@@]5(C)Cc6nccnc6[C@@](C)(COC(C)=O)[C@@H]5CC[C@]43C)[C@@H]12 here?
The IC50 was 22.2 µM.

And the IC50 [5]?
Its IC50 is 15.7 µM.

What about the IC50 [6] of the same compound?
The IC50 was 13 µM.

And the IC50 (HeLa)?
Its IC50 is 17.5 µM.

What about the IC50 (B16 [7]) of the same compound?
Its IC50 is 12.1 µM.

What does the source list for C=C(C)[C@@H]1CC[C@]2(C(=O)Oc3ccc(C#N)cc3)CC[C@]3(C)[C@H](CC[C@@H]4[C@@]5(C)Cc6nccnc6[C@@](C)(COC(C)=O)[C@@H]5CC[C@]43C)[C@@H]12?
IC50 [4]: 10.2 µM; IC50 [5]: 8.09 µM; IC50 [6]: 5.77 µM; IC50 (HeLa): 7.91 µM; IC50 (B16 [7]): 6.02 µM

What does the source list for O=P1(N(CCCl)CCCl)NCCCO1 (centres undefined) [CYCLOPHOSPHAMIDE ANHYDROUS]?
inhibition in vivo at 30 mg/kg (H22): 53.7%; Activity (Mus musculus [2]): 25.7 g

With COc1cccc2c1C(=O)c1c(O)c3c(c(O)c1C2=O)C[C@@](O)(C(=O)CO)C[C@@H]3O[C@H]1C[C@H](N)[C@H](O)[C@H](C)O1 [DOXORUBICIN] as the compound, how does the IC50 [5] read?
Its IC50 is 0.22 µM.

With O=c1[nH]cc(F)c(=O)[nH]1 [FLUOROURACIL] as the compound, how does the inhibition in vivo at 30 mg/kg (B16 [1]) read?
The inhibition in vivo at 30 mg/kg was 70.3%.

What about the Activity (Mus musculus [3]) of the same compound?
The Activity was 26.2 g.
